In ChEMBL document CHEMBL5724801, “EUbOPEN Chemogenomics Library - Multiplex” (2024):
Where “and” joins values, the source holds several entries; their conditions need not be identical. Equal values may be shown once.

Test system: U2OS
Experiment: Multiplex assay against U2OS
Format: toxicity, cell-based
Conditions: human
Summary of the method: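 Per cents of healthy-nucleus cells form the tubulin, mitochondrial-mass and membrane-permeability phenotype values. Live cells were stained at seeding with Hoechst33342, BioTracker Green Microtubule Cytoskeleton Dye, MitoTracker Red and Annexin V Alexa Fluor 680. After compound addition they were imaged on a CQ1 microscope at 37°C and 5% CO2, and CellPathfinder machine-learning gating split them into Hoechst high-intensity objects or normal cells, normal cells into healthy, pyknosed or fragmented nuclei, and pyknosed cells into mitotic or apoptotic.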

[1] = 12 h, 1 µM, compound concentration 1 uM
[2] = 12 h, 10 µM, compound concentration 10 uM
[3] = 24 h, 1 µM, compound concentration 1 uM
[4] = 24 h, 10 µM, compound concentration 10 uM
[5] = 48 h, 1 µM, compound concentration 1 uM
[6] = 48 h, 10 µM, compound concentration 10 uM

SMILES: CCCn1c(=O)c2[nH]c(C3CCCC3)nc2n(CCC)c1=O [1,3-DIPROPYL-8-CYCLOPENTYLXANTHINE [DPCPX]]
- Population Apoptotic (%) [1]: 87% and 93%
- Population Fragmented Nuclei (%) [1]: 25% and 15%
- Population Healthy Nuclei (%) [1]: 64% and 72%
- Population Hoechst High Intensity Objects (%) [1]: 1% and 0%
- Population Membrane Permeable-Phenotype (%) [1]: 1% and 7%
- Population Mitochondria Different-Phenotype (%) [1]: 3% and 4%
- Population Mitotic Cells (%) [1]: 12% and 6%
- Population Normal (%) [1]: 98% and 100%
- Population Pyknosed Nuclei (%) [1]: 9% and 12%
- Population Tubulin-Different-Phenotype (%) [1]: 1% and 5%
- Total Cell Count [1]: 250 and 125
- Population Apoptotic (%) [2]: 68% and 100%
- Population Fragmented Nuclei (%) [2]: 30% and 21%
- Population Healthy Nuclei (%) [2]: 60% and 69%
- Population Hoechst High Intensity Objects (%) [2]: 2% and 3%
- Population Membrane Permeable-Phenotype (%) [2]: 5% and 6%
- Population Mitochondria Different-Phenotype (%) [2]: 1% and 9%
- Population Normal (%) [2]: 97% and 96%
- Population Pyknosed Nuclei (%) [2]: 9% and 8%
- Population Tubulin-Different-Phenotype (%) [2]: 3%
- Total Cell Count [2]: 206 and 96
- Population Apoptotic (%) [3]: 83% and 87%
- Population Fragmented Nuclei (%) [3]: 24% and 13%
- Population Healthy Nuclei (%) [3]: 68% and 74%
- Population Hoechst High Intensity Objects (%) [3]: 3% and 2%
- Population Membrane Permeable-Phenotype (%) [3]: 5% and 8%
- Population Mitochondria Different-Phenotype (%) [3]: 3%
- Population Mitotic Cells (%) [3]: 16% and 12%
- Population Normal (%) [3]: 96% and 97%
- Population Pyknosed Nuclei (%) [3]: 7% and 11%
- Population Tubulin-Different-Phenotype (%) [3]: 4%
- Total Cell Count [3]: 261 and 138
- Population Apoptotic (%) [4]: 89% and 100%
- Population Fragmented Nuclei (%) [4]: 27% and 21%
- Population Healthy Nuclei (%) [4]: 64% and 71%
- Population Hoechst High Intensity Objects (%) [4]: 2% and 4%
- Population Membrane Permeable-Phenotype (%) [4]: 7% and 3%
- Population Mitochondria Different-Phenotype (%) [4]: 0% and 3%
- Population Mitotic Cells (%) [4]: 10% and 0%
- Population Normal (%) [4]: 97% and 95%
- Population Pyknosed Nuclei (%) [4]: 8% and 6%
- Population Tubulin-Different-Phenotype (%) [4]: 0%
- Total Cell Count [4]: 234 and 120
- Population Apoptotic (%) [5]: 86% and 92%
- Population Fragmented Nuclei (%) [5]: 20% and 17%
- Population Healthy Nuclei (%) [5]: 69%
- Population Hoechst High Intensity Objects (%) [5]: 1% and 2%
- Population Membrane Permeable-Phenotype (%) [5]: 3% and 8%
- Population Mitochondria Different-Phenotype (%) [5]: 1% and 4%
- Population Mitotic Cells (%) [5]: 13% and 8%
- Population Normal (%) [5]: 98% and 97%
- Population Pyknosed Nuclei (%) [5]: 10% and 13%
- Population Tubulin-Different-Phenotype (%) [5]: 2% and 3%
- Total Cell Count [5]: 364 and 196
- Population Apoptotic (%) [6]: 77% and 100%
- Population Fragmented Nuclei (%) [6]: 24% and 19%
- Population Healthy Nuclei (%) [6]: 62% and 73%
- Population Hoechst High Intensity Objects (%) [6]: 2% and 3%
- Population Membrane Permeable-Phenotype (%) [6]: 4% and 5%
- Population Mitochondria Different-Phenotype (%) [6]: 1% and 3%
- Population Mitotic Cells (%) [6]: 22% and 0%
- Population Normal (%) [6]: 97% and 96%
- Population Pyknosed Nuclei (%) [6]: 12% and 6%
- Population Tubulin-Different-Phenotype (%) [6]: 3% and 0%
- Total Cell Count [6]: 322 and 165

SMILES: O=c1nc2[nH]c3ccccc3nc-2c(=O)[nH]1 [ALLOXAZINE]
- Population Apoptotic (%) [1]: 70% and 75%
- Population Fragmented Nuclei (%) [1]: 25% and 15%
- Population Healthy Nuclei (%) [1]: 61% and 74%
- Population Hoechst High Intensity Objects (%) [1]: 2%
- Population Membrane Permeable-Phenotype (%) [1]: 5%
- Population Mitochondria Different-Phenotype (%) [1]: 0% and 5%
- Population Mitotic Cells (%) [1]: 29% and 25%
- Population Normal (%) [1]: 97%
- Population Pyknosed Nuclei (%) [1]: 12% and 10%
- Population Tubulin-Different-Phenotype (%) [1]: 3%
- Total Cell Count [1]: 195 and 122
- Population Apoptotic (%) [2]: 86% and 88%
- Population Fragmented Nuclei (%) [2]: 33% and 13%
- Population Healthy Nuclei (%) [2]: 59% and 78%
- Population Hoechst High Intensity Objects (%) [2]: 0% and 1%
- Population Membrane Permeable-Phenotype (%) [2]: 7%
- Population Mitochondria Different-Phenotype (%) [2]: 0% and 5%
- Population Mitotic Cells (%) [2]: 13% and 11%
- Population Normal (%) [2]: 99% and 98%
- Population Pyknosed Nuclei (%) [2]: 7%
- Population Tubulin-Different-Phenotype (%) [2]: 1% and 3%
- Total Cell Count [2]: 212 and 119
- Population Apoptotic (%) [3]: 73% and 57%
- Population Fragmented Nuclei (%) [3]: 24% and 16%
- Population Healthy Nuclei (%) [3]: 66% and 74%
- Population Hoechst High Intensity Objects (%) [3]: 1% and 2%
- Population Membrane Permeable-Phenotype (%) [3]: 4% and 5%
- Population Mitochondria Different-Phenotype (%) [3]: 1% and 5%
- Population Mitotic Cells (%) [3]: 26% and 42%
- Population Normal (%) [3]: 98% and 97%
- Population Pyknosed Nuclei (%) [3]: 8% and 9%
- Population Tubulin-Different-Phenotype (%) [3]: 2%
- Total Cell Count [3]: 261 and 146
- Population Apoptotic (%) [4]: 78% and 75%
- Population Fragmented Nuclei (%) [4]: 30% and 16%
- Population Healthy Nuclei (%) [4]: 61% and 80%
- Population Hoechst High Intensity Objects (%) [4]: 0% and 2%
- Population Membrane Permeable-Phenotype (%) [4]: 8% and 5%
- Population Mitochondria Different-Phenotype (%) [4]: 2% and 4%
- Population Mitotic Cells (%) [4]: 21% and 25%
- Population Normal (%) [4]: 99% and 97%
- Population Pyknosed Nuclei (%) [4]: 8% and 2%
- Population Tubulin-Different-Phenotype (%) [4]: 2% and 3%
- Total Cell Count [4]: 237 and 148
- Population Apoptotic (%) [5]: 84% and 76%
- Population Fragmented Nuclei (%) [5]: 19% and 18%
- Population Healthy Nuclei (%) [5]: 71% and 72%
- Population Hoechst High Intensity Objects (%) [5]: 1% and 6%
- Population Membrane Permeable-Phenotype (%) [5]: 1% and 4%
- Population Mitochondria Different-Phenotype (%) [5]: 1% and 2%
- Population Mitotic Cells (%) [5]: 15% and 23%
- Population Normal (%) [5]: 98% and 93%
- Population Pyknosed Nuclei (%) [5]: 9% and 8%
- Population Tubulin-Different-Phenotype (%) [5]: 1% and 2%
- Total Cell Count [5]: 362 and 207
- Population Apoptotic (%) [6]: 90% and 76%
- Population Fragmented Nuclei (%) [6]: 26% and 12%
- Population Healthy Nuclei (%) [6]: 66% and 79%
- Population Hoechst High Intensity Objects (%) [6]: 1%
- Population Membrane Permeable-Phenotype (%) [6]: 5% and 3%
- Population Mitochondria Different-Phenotype (%) [6]: 1%
- Population Mitotic Cells (%) [6]: 9% and 23%
- Population Normal (%) [6]: 98%
- Population Pyknosed Nuclei (%) [6]: 6% and 8%
- Population Tubulin-Different-Phenotype (%) [6]: 2%
- Total Cell Count [6]: 321 and 210
